Source: ChEMBL document CHEMBL1128352, “Substituted (1,2-diarylethyl)amide acyl-CoA:cholesterol acyltransferase inhibitors: effect of polar groups on in vitro and in vivo activity” (J Med Chem, 1995)

Tests used:
[1] = target: T1, Sterol O-acyltransferase 1 (Rattus norvegicus, UniProt O70536); test: In vitro inhibition of acyl coenzyme A:cholesterol acyltransferase 1, rat liver microsomal assay
T1 sequence (O70536 whole entry): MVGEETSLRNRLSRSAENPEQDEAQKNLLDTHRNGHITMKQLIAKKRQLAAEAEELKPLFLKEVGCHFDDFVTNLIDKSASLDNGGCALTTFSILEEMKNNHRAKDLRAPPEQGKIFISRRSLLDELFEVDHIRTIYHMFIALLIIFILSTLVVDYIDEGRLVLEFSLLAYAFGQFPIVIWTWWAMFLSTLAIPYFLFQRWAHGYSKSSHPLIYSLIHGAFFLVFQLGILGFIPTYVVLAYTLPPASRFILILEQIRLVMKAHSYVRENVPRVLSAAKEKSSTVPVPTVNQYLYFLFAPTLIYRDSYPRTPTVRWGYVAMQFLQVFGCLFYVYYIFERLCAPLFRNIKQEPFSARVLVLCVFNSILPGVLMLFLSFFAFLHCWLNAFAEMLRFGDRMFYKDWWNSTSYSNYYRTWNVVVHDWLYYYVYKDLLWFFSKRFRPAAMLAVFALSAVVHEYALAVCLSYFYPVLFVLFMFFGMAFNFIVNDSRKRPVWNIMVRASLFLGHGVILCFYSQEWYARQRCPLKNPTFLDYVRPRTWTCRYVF
How it was run: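 Compound added from DMSO stock and preincubated 15 min at 37 °C. [³H]oleoyl-CoA (10 µM final, 1 µCi) then added for 15 min at 37 °C. Cholesteryl [³H]oleate separated by silica TLC and counted by liquid scintillation.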

Cricetinae gen. sp. [2] = test: In vivo effect on serum cholesterol level of cholesterol-fed hamsters at a dose of 50 mg/kg per oral; format: functional
Cricetinae gen. sp. [3] = test: In vivo effect on cholesteryl esters level of cholesterol-fed hamsters at a dose of 50 mg/kg per oral; format: functional
How it was run: (§1)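 Male golden Syrian hamsters (100–125 g) were fed a high-cholesterol diet for 7 days. Compound was given by oral gavage in 0.2 mL corn oil/day. Liver lipids were Folch-extracted and hepatic cholesteryl ester measured by HPLC. Results are given as percent change versus cholesterol-fed controls dosed with vehicle alone.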

Cricetinae gen. sp. [4] = test: In vivo dose effecting the cholesteryl esters in cholesterol-fed hamsters at a dose of 50(mpk); format: functional
Cricetinae gen. sp. [5] = test: In vivo effect on cholesteryl esters in cholesterol-fed hamsters at a dose of 50(mpk); format: functional; how it was run: as §1
Cricetinae gen. sp. [6] = test: In vivo effect on serum cholesterol level of cholesterol-fed hamsters at a dose of 50(mpk); format: functional
Cricetinae gen. sp. [7] = test: In vivo effect on cholesteryl esters in cholesterol-fed hamsters at a dose of 100(mpk); format: functional; how it was run: as §1
Cricetinae gen. sp. [8] = test: In vivo effect on serum cholesterol level of cholesterol-fed hamsters at a dose of 100(mpk); format: functional
[9] = target: T2, Sterol O-acyltransferase 1 (Rattus norvegicus) (UniProt O70536); test: In vitro ability of compound to inhibit Acyl coenzyme A:cholesterol acyltransferase 1 using rat liver microsomal assay; settings: concentration not given here
T2 sequence (whole entry): T1 sequence (O70536 whole entry)
How it was run: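 Rat liver microsomes (12.5 µg protein) in 0.1 M potassium phosphate with 2 mM DTT, pH 7.4, and 90 µM fatty-acid-free BSA. Compound added from DMSO stock and preincubated 15 min at 37 °C. [³H]oleoyl-CoA (10 µM final, 1 µCi) then added for 15 min at 37 °C. Cholesteryl [³H]oleate separated by silica TLC and counted by liquid scintillation.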

Row | Compound | IC50 [1] | Change (Cricetinae gen. sp. [2]) | Change (Cricetinae gen. sp. [3]) | other results
1 | CCCCCCCN(Cc1ccc(CC(C)(C)C)cc1)C(=O)Nc1ccc(F)cc1F [CL-277082] | – | – | – | ED50 (Cricetinae gen. sp. [4]): 15 mg/kg; Change (Cricetinae gen. sp. [5]): -85%; Change (Cricetinae gen. sp. [6]): -29%
2 | CCCCCCCC/C=C\CCCCCCCC(=O)NC(Cc1ccccc1)c1ccccc1 (configuration not stated) | – | – | – | Change (Cricetinae gen. sp. [7]): -23%; Change (Cricetinae gen. sp. [8]): -4%
3 | CCCCCCCn1ccnc1CC(NC(=O)C(c1ccccc1)c1ccccc1)c1ccccc1 (configuration not stated) | 5 µM | 0% | 0% | –
4 | CCCCCCCC/C=C\CCCCCCC(C)(C)C(=O)NC(Cc1ccc(N)cc1)c1ccccc1 (configuration not stated) | 0.36 µM | – | – | Change (Cricetinae gen. sp. [7]): -54%; Change (Cricetinae gen. sp. [8]): -24%
5 | C[Si](C)(C)CCOCn1ccnc1CC(NC(=O)C(c1ccccc1)c1ccccc1)c1ccccc1 (configuration not stated) | 5 µM | 0% | -24% | –
6 | O=C(NC(Cc1ccccc1)c1cccc(O)c1)C(c1ccccc1)c1ccccc1 (configuration not stated) | – | -17% | -19% | inhibition [9]: 88%
7 | CCCCCCCCCCC(C)(C)C(=O)Nc1c(OC)cc(OC)cc1OC [CL-976] | – | – | – | ED50 (Cricetinae gen. sp. [4]): 20 mg/kg; Change (Cricetinae gen. sp. [5]): -67%; Change (Cricetinae gen. sp. [6]): -10%
8 | Nc1ccc(CC(NC(=O)C(c2ccccc2)c2ccccc2)c2ccccc2)cc1 (racemic) | – | – | – | ED50 (Cricetinae gen. sp. [4]): 21 mg/kg; Change (Cricetinae gen. sp. [5]): -60%; Change (Cricetinae gen. sp. [6]): -13%
9 | COc1ccc(CC(NC(=O)C(c2ccccc2)c2ccccc2)c2cccc(OC)c2)cc1 (configuration not stated) | 2.4 µM | -20% | 0% | –
10 | Nc1ccc(CC(NC(=O)C(c2ccccc2)c2ccccc2)c2ccccc2)cc1 (stereo in doubt; (+)-5) | – | – | 0% | –
11 | COc1ccc(CC(NC(=O)C(c2ccccc2)c2ccccc2)c2ccccc2)cc1OC (configuration not stated) | 0.5 µM | -21% | -26% | –
12 | O=C(NC(Cc1ccc(O)cc1)c1ccc(O)cc1)C(c1ccccc1)c1ccccc1 (configuration not stated) | – | -20% | -40% | inhibition [9]: 97%
13 | Nc1ccc(CC(NC(=O)C(c2ccccc2)c2ccccc2)c2ccccc2)cc1 (single isomer, unassigned; (-)) | – | 0% | -81% | –
14 | C[Si](C)(C)CCOCn1ccnc1C(Cc1ccccc1)NC(=O)C(c1ccccc1)c1ccccc1 (configuration not stated) | > 10 µM | – | – | –
15 | COc1ccc(CC(NC(=O)C(c2ccccc2)c2ccccc2)c2ccc(OC)cc2)cc1 (configuration not stated) | > 10 µM | 0% | -32% | –
16 | CCCCCCCCCC[Si](C)(C)CCC(=O)NC(Cc1ccc(C)cc1)c1ccccc1 (configuration not stated) | 0.3 µM | – | – | Change (Cricetinae gen. sp. [7]): 0%; Change (Cricetinae gen. sp. [8]): -5%

Continued, in another order:

Row | IC50 [1] | Compound | Change (Cricetinae gen. sp. [2]) | Change (Cricetinae gen. sp. [3]) | other results
17 | 1.8 µM | COc1ccccc1C(Cc1ccccc1)NC(=O)C(c1ccccc1)c1ccccc1 (configuration not stated) | 0% | -51% | –
18 | 0.36 µM | CS(=O)(=O)Nc1ccc(CC(NC(=O)C(c2ccccc2)c2ccccc2)c2ccccc2)cc1 (configuration not stated) | -17% | -32% | –
19 | 2.8 µM | Nc1ccc(C(Cc2ccccc2)NC(=O)C(c2ccccc2)c2ccccc2)cc1 (configuration not stated) | 0% | -24% | –
20 | 1.5 µM | COc1cccc(C(Cc2ccccc2)NC(=O)C(c2ccccc2)c2ccccc2)c1 (configuration not stated) | 0% | 0% | –
21 | > 10 µM | O=C(NC(Cc1ncc[nH]1)c1ccccc1)C(c1ccccc1)c1ccccc1 (configuration not stated) | – | – | –
22 | 0.46 µM | O=C(NC(Cc1ccccc1)c1ccccc1)C(c1ccccc1)c1ccccc1 (configuration not stated) | – | – | Change (Cricetinae gen. sp. [5]): -15%; Change (Cricetinae gen. sp. [6]): 0%
23 | 1.5 µM | COc1ccc(C(Cc2ccccc2)NC(=O)C(c2ccccc2)c2ccccc2)cc1 (configuration not stated) | -14% | -69% | –
24 | 10 µM | O=C(O)c1ccc(C(Cc2ccccc2)NC(=O)C(c2ccccc2)c2ccccc2)cc1 (configuration not stated) | 0% | 0% | –
25 | 3.5 µM | O=C(NC(Cn1ccnc1)c1ccccc1)C(c1ccccc1)c1ccccc1 (configuration not stated) | 0% | 0% | –
26 | 0.8 µM | O=C(NC(Cc1ccc(O)cc1)c1ccccc1)C(c1ccccc1)c1ccccc1 (configuration not stated) | 0% | 0% | –
27 | 5 µM | Nc1cccc(CC(NC(=O)C(c2ccccc2)c2ccccc2)c2ccccc2)c1 (configuration not stated) | -15% | -31% | –
28 | 4 µM | O=C(NC(Cc1ccccc1)c1cccnc1)C(c1ccccc1)c1ccccc1 (configuration not stated) | -9% | 0% | –
29 | 1 µM | O=C(NC(Cc1ccccc1)c1ccc(O)cc1)C(c1ccccc1)c1ccccc1 (configuration not stated) | -14% | -69% | –
30 | 1.8 µM | O=C(NC(Cc1ccncc1)c1ccccc1)C(c1ccccc1)c1ccccc1 (configuration not stated) | -10% | -52% | –
31 | > 10 µM | COC(=O)c1ccc(CC(NC(=O)C(c2ccccc2)c2ccccc2)c2ccccc2)cc1 (configuration not stated) | – | – | –
32 | > 10 µM | O=C(O)c1ccc(CC(NC(=O)C(c2ccccc2)c2ccccc2)c2ccccc2)cc1 (configuration not stated) | – | – | –
33 | > 10 µM | O=C(NC(Cc1ccccc1)c1cc[n+]([O-])cc1)C(c1ccccc1)c1ccccc1 (configuration not stated) | 0% | -28% | –
34 | 1.6 µM | COc1ccc(CC(NC(=O)C(c2ccccc2)c2ccccc2)c2ccccc2)cc1 (configuration not stated) | -14% | -65% | –
35 | 2.3 µM | O=C(NC(Cc1ccccc1)c1ccncc1)C(c1ccccc1)c1ccccc1 (configuration not stated) | -13% | -29% | –
36 | 0.35 µM | CC(=O)Nc1ccc(CC(NC(=O)C(c2ccccc2)c2ccccc2)c2ccccc2)cc1 (configuration not stated) | -12% | 0% | –
37 | > 10 µM | O=C(NC(Cc1ccccc1)c1ncc[nH]1)C(c1ccccc1)c1ccccc1 (configuration not stated) | – | – | –
